Most compounds without a hit are left out; they make up all but 1.8% or so of the library.
Tb MetRS inh – blocks T. brucei methionyl-tRNA synthetase activity | purified T. brucei MetRS, ATP depletion, Kinase-Glo luminescence | inhibition, % at 11.9 µM | 360,000 tested, 0.4% active | AID 624268;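 active = inhibition above a per-plate cutoff of the control wells' mean inhibition plus 3 SD, cut at about 5.5% in these data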;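 also: 0% = DMSO wells median and 100% = median of wells with control inhibitor compound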
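Dosing: 11.9 µM single point; system: parasite MetRS enzyme; technique: luminescence of leftover ATP; times: 15 min enzyme-compound preincubation, 2 h reaction, 10 min detection, 25 °C; replicates: each compound tested once; read-out basis: percent inhibition relative to median high and low control wells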
PG9 Ab binder – binds the HIV-1 gp120 antibody PG9. AID 624416. TR-FRET gp120-PG9 antibody binding. 360,000 tested, 0.43% active. inhibition, % at 6.7 µM; in the data active = inhibition above about 8.5%
Rin1-Abl PPI inh – blocks binding of human Rin1 to Abl | P00519+Q13671 | TR-FRET Rin1/Abl binding, biochemical | inhibition, % at 7.35 µM | 360,000 tested, 0.4% active | AID 588664; in the data active = inhibition above about 5%, passing the limit was not always enough
NR1D1 modulator – Rev-erb alpha (human) modulation; P20393; Rev-erbα–FITC-DNA binding, fluorescence polarization, 90 min; activity, % at 10 µM; 370,000 tested, 0.79% active; AID 1259318;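 active = activity above about 14%, limit read from the data; passing the limit was not always enough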;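 also: 0% = DMSO wells with 35 nM protein and 100% = DMSO wells with 750 nM protein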
Rin1-Abl confirm – confirmation of inhibitors of human Rin1-Abl interaction; shares compounds with Rin1-Abl PPI inh; TR-FRET Rin1-Abl binding, purified proteins; inhibition, % at 7.35 µM; 1,300 tested, 49% active
GFP quench – GFP fluorescence interference artifact | shares compounds with Rin1-Abl PPI inh | inhibitors/quenchers counterscreen | inhibition, % at 6.75 µM | 1,300 tested, 8.5% active | AID 602125;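 also: ABL1-eGFP fusion protein alone without its partner RIN1-SBP; 0% = protein with vehicle and 100% = wells lacking protein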
GFP quench DR – GFP fluorescence interference dose response. IC50, µM. GFP fluorescence interference/quenching counterscreen. 230 tested, under 10 active. shares compounds with Rin1-Abl PPI inh; call rule not given here;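 also: ABL1-eGFP fusion protein alone without its RIN1 binding partner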
An asterisk follows results filed as active; x = no result shown. Rule as the data show it, unless noted: active = inhibition above about 6.5%; inactive = the rest.

SMILES	Tb MetRS inh	PG9 Ab binder	Rin1-Abl PPI inh	NR1D1 modulator	Rin1-Abl confirm	GFP quench	others
CN(CC1COc2ccccc2O1)C(=O)CSc1ncnc2sccc12 (configuration not stated)	0	-1	-2	12	x	x
CCN1C(=O)CC(C(C)C)N(C2CCCC2)c2nc(Nc3ccc(C(=O)NC4CCN(C)CC4)cc3OC)ncc21 (configuration not stated)	1	x	0	x	x	x
COC(=O)[C@H](CC(C)C)N(CCc1cn(Cc2ccc(C)cc2)nn1)S(=O)(=O)c1ccccc1Br	x	x	x	4	x	x
CC(C)N1Cc2nnn(Cc3ccccc3)c2-c2cc(F)ccc2S1(=O)=O	x	x	x	0	x	x
C[C@H]1[C@H](NC(=O)c2ccc(Cl)c(C(F)(F)F)c2)CC[C@@]23CCCN2C(=O)CCC[C@@H]13	x	x	x	3	x	x
COC(=O)Oc1ccc(/C=N/NC(=O)CSCc2ccccc2Br)cc1OC	-2	2	-1	0	x	x
COC(=O)c1ccc(COC(=O)c2ccc(CO)cc2)o1	0	-3	7.3*	-1	6	-1
COc1ccc(C(C)=O)cc1CC(=O)Nc1cccc(S(=O)(=O)N2CCOCC2)c1	0	0	2	2	x	x
Cc1ccc(C(=O)NCCc2nnc3ccc(SCC(=O)N4CCCC4)nn23)cc1	1	2	15*	5	11*	-1
CC(C)(C)c1ccccc1NC(=O)Nc1nc(C(N)Cc2ccc(F)cc2)cs1 (configuration not stated)	-1	-1	2	-1	x	x
Cc1ccccc1OCC(=O)Nc1ccccc1-c1ccccc1	-1	0	7.0*	1	1	-1
Cc1ccc(-n2c(SCC(=O)NCc3ccco3)nnc2-c2cccnc2)cc1	-1	-1	7.4*	3	8.4*	-4
Cc1nc2ccccc2c(=O)n1/N=C/c1ccc(O)c(O)c1O	0	-2	27*	-31	15*	23*
CCOC(=O)CCCCC(=O)c1[nH]c(=O)[nH]c1CSc1nc(C)cc(C)n1	-1	-2	68*	-4	71*	0	GFP quench DR=>68
Cc1cccc(NS(=O)(=O)c2ccc(C)c(C(=O)NCCCN3CCOCC3)c2)c1	0	1	0	7	x	x
OC[C@@H]1CN(Cc2ccc(-c3ccccc3)cc2)C[C@H](n2cnc3c(NCc4ccc(F)cc4)ncnc32)O1	0	-1	1	-1	x	x
O=C(NCc1ccc2c(c1)OCO2)c1ccc(N2CCCCCC2)c([N+](=O)[O-])c1	0	1	0	-4	x	x
C[C@H](CO)N1C[C@H](C)[C@@H](CN(C)Cc2ccncc2)Oc2c(NC(=O)c3ccncc3)cccc2C1=O	0	1	9.3*	-1	9.5*	0
NC(=O)c1cccc(-c2ccnc3c2CC(C(=O)Nc2ccccc2)O3)c1 (configuration not stated)	1	0	12*	2	8.6*	0
CN1CCN(Cc2oc(CO)cc(=O)c2O)CC1	0	-1	12*	1	-1	-1
Cc1cccc(C)c1NC(=O)CCCCCC1NC(=O)NC1C (configuration not stated)	-2	1	82*	-4	91*	0	GFP quench DR=>68
COCC(=O)Nc1ccc2c(c1)[C@@H]1C[C@H](CC(=O)NCc3cccc(F)c3)O[C@@H](CO)[C@@H]1O2	-1	2	50*	3	0	1
O=S(=O)(c1ccc2c(c1)OCCO2)N1CCC(c2nc3ccccc3[nH]2)CC1	-1	-3	4	0	x	x
COCCN=c1scc(-c2ccco2)n1/N=C/c1ccc(O)c(O)c1O	0	-2	20*	-25	13*	11*
CNc1ncnc2c1ncn2[C@@H]1O[C@H](CO)[C@@H](O)[C@H]1O	0	0	-2	-9	x	x
COc1ccc(OC)c(C(c2c(C)[nH][nH]c2=O)c2c(C)[nH][nH]c2=O)c1	-1	0	7.9*	-1	-1	0
Cc1ccc(C)c(S(=O)(=O)N2CCN(C(=O)c3ccc(-n4cncn4)c([N+](=O)[O-])c3)CC2)c1	1	-4	4	10	x	x
CCN(CC)Cc1oc(CO)cc(=O)c1O	-1	0	26*	-6	11*	2
COc1ccc(CC(N)c2csc(NC(=O)NCCc3ccccc3)n2)cc1 (configuration not stated)	0	0	10*	7	6.8*	1
CCc1nc2c(OCCC3CCCCC3)cccn2c1N(C)C(=O)c1cccs1	0	-1	-2	-7	x	x
